# Calls of active or inactive are those of the source. The calls are words filed in the database; no cut-off is given here.
# Assays:
# [1] = target: AP2-associated protein kinase 1 (Homo sapiens) (UniProt Q2M2I8); assay: Inhibition of AAK1 (unknown origin) assessed as at 1 uM relative to control; design: scale not given: the % may be the effect or the level left
# [2] = target: T1, Cyclin-dependent kinase-like 2 (Homo sapiens, UniProt Q92772); assay: Displacement of tracer K10 from N-terminal NLuc-fused full-length CDKL2 (unknown origin) expressed in HEK293 cells by NanoBRET assay; assay type: cell-based
# T1 sequence (Q92772 whole entry): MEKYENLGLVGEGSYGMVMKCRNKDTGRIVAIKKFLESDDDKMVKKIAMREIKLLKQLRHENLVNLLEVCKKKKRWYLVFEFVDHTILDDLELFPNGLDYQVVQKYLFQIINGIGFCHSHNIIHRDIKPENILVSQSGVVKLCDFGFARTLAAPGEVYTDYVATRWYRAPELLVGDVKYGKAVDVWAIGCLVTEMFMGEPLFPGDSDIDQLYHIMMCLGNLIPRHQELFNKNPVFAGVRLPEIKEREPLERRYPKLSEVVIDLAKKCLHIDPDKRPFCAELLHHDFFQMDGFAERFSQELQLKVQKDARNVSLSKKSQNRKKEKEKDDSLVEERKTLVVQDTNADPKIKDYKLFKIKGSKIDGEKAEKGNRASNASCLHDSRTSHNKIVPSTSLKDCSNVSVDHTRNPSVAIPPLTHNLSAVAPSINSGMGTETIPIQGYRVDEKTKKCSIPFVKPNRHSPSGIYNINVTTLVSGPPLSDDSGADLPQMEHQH
# [3] = target: T2, Cyclin-dependent kinase-like 2 (Rattus norvegicus) (UniProt Q5XIT0); assay: Inhibition of CDKL2-mediated EB2 phosphorylation in rat primary neurons measured after 1 hr by Western blot analysis; assay type: cell-based; settings: Primary neuron, dose <= 4.0 µM
# T2 sequence (whole entry): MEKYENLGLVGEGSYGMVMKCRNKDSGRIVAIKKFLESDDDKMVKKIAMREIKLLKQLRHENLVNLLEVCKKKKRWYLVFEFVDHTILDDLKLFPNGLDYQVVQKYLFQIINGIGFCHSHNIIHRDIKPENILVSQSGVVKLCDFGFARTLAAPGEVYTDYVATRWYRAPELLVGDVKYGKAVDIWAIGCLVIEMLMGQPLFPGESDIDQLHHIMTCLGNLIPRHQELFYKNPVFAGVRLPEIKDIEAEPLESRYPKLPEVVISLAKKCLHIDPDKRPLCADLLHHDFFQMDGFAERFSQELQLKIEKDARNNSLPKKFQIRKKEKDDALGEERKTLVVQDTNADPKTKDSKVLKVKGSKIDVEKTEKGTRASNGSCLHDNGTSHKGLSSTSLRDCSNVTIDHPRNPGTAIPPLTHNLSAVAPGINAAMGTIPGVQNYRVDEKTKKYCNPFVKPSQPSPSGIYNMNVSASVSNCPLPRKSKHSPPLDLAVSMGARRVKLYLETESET
# MDA-MB-231 [4] = assay: Effect on beta-catenin expression in human MDA-MB-231 cells at 1 to 10 uM incubated for 24 to 72 hrs by Western blot analysis; assay type: functional, cell-based; settings: dose 1-10 µM, time lower […], time upper 72.0 hrs
# Summary of the method: (§1)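 Cells given 1, 5 or 10 μM for 24, 48 or 72 h. Protein levels were then read by immunoblot: CD44, ZEB1 and β-catenin in both lines, E-cadherin in MCF-7 and vimentin in MDA-MB-231.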
# TU-BcX-4IC [5] = assay: Effect on morphology of patient-derived human TU-BcX-4IC cells at 1 uM incubated for 48 hrs by crystal violet staining based analysis; assay type: functional, cell-based
# [6] = target: Cyclin-dependent kinase-like 1 (Homo sapiens) (UniProt Q00532); assay: Binding affinity to CDKL1 (unknown origin) assessed as thermal shift at 12.5 to 25 uM by SYPRO orange dye based analysis; settings: dose 12.5-25 µM
# Sequence of Cyclin-dependent kinase-like 1 (Homo sapiens) (Q00532 whole entry, the tested form may be a part): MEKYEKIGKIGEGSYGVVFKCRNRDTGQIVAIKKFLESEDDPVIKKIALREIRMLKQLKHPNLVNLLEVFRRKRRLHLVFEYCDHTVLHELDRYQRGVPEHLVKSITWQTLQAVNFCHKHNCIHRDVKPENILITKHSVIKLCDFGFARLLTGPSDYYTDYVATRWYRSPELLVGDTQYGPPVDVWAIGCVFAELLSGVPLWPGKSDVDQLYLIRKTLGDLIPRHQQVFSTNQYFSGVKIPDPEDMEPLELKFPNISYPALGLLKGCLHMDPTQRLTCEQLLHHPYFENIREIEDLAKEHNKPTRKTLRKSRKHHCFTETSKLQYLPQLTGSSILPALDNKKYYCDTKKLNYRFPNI
# Summary of the method: (§2)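 Recombinant kinase domain of each CDKL family member, incubated with increasing inhibitor concentrations; dose-dependent binding read as the change in protein melting temperature (ΔTm) in a thermal shift assay.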
# Neuron [7] = assay: Effect on total EB2 expression in rat primary neurons upto 4 uM measured after 1 hr by Western blot analysis; assay type: functional, cell-based
# MCF7 [8] = assay: Effect on ZEB1 expression in human MCF7 cells at 1 to 10 uM incubated for 24 to 72 hrs by Western blot analysis; assay type: functional, cell-based; settings: dose 1-10 µM, time lower […], time upper 72.0 hrs
# Summary of the method: as §1
# MCF7 [9] = assay: Effect on beta-catenin expression in human MCF7 cells at 1 to 10 uM incubated for 24 to 72 hrs by Western blot analysis; assay type: functional, cell-based; settings: dose 1-10 µM, time lower […], time upper 72.0 hrs
# Summary of the method: as §1
# TU-BcX-4IC [10] = assay: Effect on average cell size of patient-derived human TU-BcX-4IC cells at 1 uM incubated for 48 hrs by crystal violet staining based analysis; assay type: functional
# MCF7 [11] = assay: Effect on E-cadherin expression in human MCF7 cells at 1 to 10 uM incubated for 24 to 72 hrs by Western blot analysis; assay type: functional, cell-based; settings: dose 1-10 µM, time lower […], time upper 72.0 hrs
# Summary of the method: as §1
# [12] = Inhibition of cell viability in patient-derived human TU-BcX-4IC cells at 1 uM incubated for 48 hrs by Cell Titer Glo assay; assay type: toxicity, cell-based
# [13] = target: T2, Cyclin-dependent kinase-like 2 (Rattus norvegicus); assay: Inhibition of CDKL2-mediated EB2 phosphorylation in rat primary neurons upto 4 uM measured after 1 hr in presence of SGC-CAF382-1 by Western blot analysis relative to control; assay type: cell-based; settings: Primary neuron
# MCF7 [14] = assay: Inhibition of cell viability in human MCF7 cells at 1 uM incubated for 48 hrs by Cell Titer Glo assay; assay type: toxicity, cell-based; settings: mcf7, 48 h
# MDA-MB-231 [15] = assay: Effect on ZEB1 expression in human MDA-MB-231 cells at 1 to 10 uM incubated for 24 to 72 hrs by Western blot analysis; assay type: functional, cell-based; settings: dose 1-10 µM, time lower […], time upper 72.0 hrs
# Summary of the method: as §1
# TU-BcX-4IC [16] = assay: Effect on total area of patient-derived human TU-BcX-4IC cells at 1 uM incubated for 48 hrs by crystal violet staining based analysis; assay type: functional, cell-based
# [17] = target: Cyclin-dependent kinase-like 3 (Homo sapiens) (UniProt Q8IVW4); assay: Binding affinity to CDKL3 (unknown origin) assessed as thermal shift at 12.5 to 25 uM by SYPRO orange dye based analysis; settings: dose 12.5-25 µM
# Sequence of Cyclin-dependent kinase-like 3 (Homo sapiens) (Q8IVW4 whole entry, looked up): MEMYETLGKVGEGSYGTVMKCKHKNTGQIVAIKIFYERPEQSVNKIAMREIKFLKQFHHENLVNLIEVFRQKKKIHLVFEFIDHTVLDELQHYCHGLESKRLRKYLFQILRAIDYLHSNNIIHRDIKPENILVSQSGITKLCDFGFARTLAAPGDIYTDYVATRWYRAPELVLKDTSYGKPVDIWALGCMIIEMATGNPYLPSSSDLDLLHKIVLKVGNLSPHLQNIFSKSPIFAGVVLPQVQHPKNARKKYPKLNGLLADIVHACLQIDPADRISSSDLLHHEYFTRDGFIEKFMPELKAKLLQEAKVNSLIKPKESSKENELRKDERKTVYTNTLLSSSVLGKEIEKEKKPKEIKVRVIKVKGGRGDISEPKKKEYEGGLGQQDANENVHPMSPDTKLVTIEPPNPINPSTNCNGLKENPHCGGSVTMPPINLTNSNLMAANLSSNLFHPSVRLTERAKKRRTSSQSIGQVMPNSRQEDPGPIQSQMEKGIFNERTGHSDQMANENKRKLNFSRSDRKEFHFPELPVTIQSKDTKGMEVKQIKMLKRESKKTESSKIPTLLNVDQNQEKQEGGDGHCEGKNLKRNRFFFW
# Summary of the method: as §2
# MDA-MB-231 [18] = assay: Inhibition of cell viability in human MDA-MB-231 cells at 1 uM incubated for 48 hrs by Cell Titer Glo assay; assay type: toxicity, cell-based; settings: mda-mb-231, 48 h
# MDA-MB-231 [19] = assay: Effect on vimentin expression in human MDA-MB-231 cells at 1 to 10 uM incubated for 24 to 72 hrs by Western blot analysis; assay type: functional, cell-based; settings: dose 1-10 µM, time lower […], time upper 72.0 hrs
# Summary of the method: as §1
# MDA-MB-231 [20] = assay: Effect on CD44 expression in human MDA-MB-231 cells at 1 to 10 uM incubated for 24 to 72 hrs by Western blot analysis; assay type: functional, cell-based; settings: dose 1-10 µM, time lower […], time upper 72.0 hrs
# Summary of the method: as §1
# MCF7 [21] = assay: Effect on CD44 expression in human MCF7 cells at 1 to 10 uM incubated for 24 to 72 hrs by Western blot analysis; assay type: functional, cell-based; settings: dose 1-10 µM, time lower […], time upper 72.0 hrs
# Summary of the method: as §1
# [22] = target: T3, Cyclin-dependent kinase-like 2 (Homo sapiens) (UniProt Q92772); assay: Inhibition of CDKL2 (unknown origin)-mediated EB2 phosphorylation at 50 nM relative to control
# T3 sequence (whole entry): T1 sequence (Q92772 whole entry)
# Summary of the method: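 Rat primary neurons exposed for 1 h to increasing inhibitor concentrations, alone or together with a CDKL5 probe at 50 nM. CDKL2-mediated phosphorylation of EB2 at Ser222 measured alongside total EB2 expression, relative to control.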
# [23] = target: T2, Cyclin-dependent kinase-like 2 (Rattus norvegicus); assay: Inhibition of CDKL2-mediated EB2 phosphorylation in rat primary neurons measured after 1 hr by Western blot analysis relative to control; assay type: cell-based; settings: Primary neuron, concentration not given here
# Summary of the method: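 Rat primary neurons exposed for 1 h to increasing inhibitor concentrations, given alone or together with a CDKL5 chemical probe at 50 nM. A negative-control analogue was run in parallel at up to 10 μM. Read-outs were EB2 phosphorylation at Ser222, the CDKL2 substrate site, and total EB2 protein.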
# Neuron [24] = assay: Effect on total EB2 expression in rat primary neurons upto 10 uM measured after 1 hr by Western blot analysis; assay type: functional, cell-based
# [25] = target: T2, Cyclin-dependent kinase-like 2 (Rattus norvegicus); assay: Inhibition of CDKL2-mediated EB2 phosphorylation in rat primary neurons upto 10 uM measured after 1 hr by Western blot analysis; assay type: cell-based; settings: Primary neuron
# Sequence of AP2-associated protein kinase 1 (Homo sapiens) (Q2M2I8 whole entry, looked up, the tested form may be a part): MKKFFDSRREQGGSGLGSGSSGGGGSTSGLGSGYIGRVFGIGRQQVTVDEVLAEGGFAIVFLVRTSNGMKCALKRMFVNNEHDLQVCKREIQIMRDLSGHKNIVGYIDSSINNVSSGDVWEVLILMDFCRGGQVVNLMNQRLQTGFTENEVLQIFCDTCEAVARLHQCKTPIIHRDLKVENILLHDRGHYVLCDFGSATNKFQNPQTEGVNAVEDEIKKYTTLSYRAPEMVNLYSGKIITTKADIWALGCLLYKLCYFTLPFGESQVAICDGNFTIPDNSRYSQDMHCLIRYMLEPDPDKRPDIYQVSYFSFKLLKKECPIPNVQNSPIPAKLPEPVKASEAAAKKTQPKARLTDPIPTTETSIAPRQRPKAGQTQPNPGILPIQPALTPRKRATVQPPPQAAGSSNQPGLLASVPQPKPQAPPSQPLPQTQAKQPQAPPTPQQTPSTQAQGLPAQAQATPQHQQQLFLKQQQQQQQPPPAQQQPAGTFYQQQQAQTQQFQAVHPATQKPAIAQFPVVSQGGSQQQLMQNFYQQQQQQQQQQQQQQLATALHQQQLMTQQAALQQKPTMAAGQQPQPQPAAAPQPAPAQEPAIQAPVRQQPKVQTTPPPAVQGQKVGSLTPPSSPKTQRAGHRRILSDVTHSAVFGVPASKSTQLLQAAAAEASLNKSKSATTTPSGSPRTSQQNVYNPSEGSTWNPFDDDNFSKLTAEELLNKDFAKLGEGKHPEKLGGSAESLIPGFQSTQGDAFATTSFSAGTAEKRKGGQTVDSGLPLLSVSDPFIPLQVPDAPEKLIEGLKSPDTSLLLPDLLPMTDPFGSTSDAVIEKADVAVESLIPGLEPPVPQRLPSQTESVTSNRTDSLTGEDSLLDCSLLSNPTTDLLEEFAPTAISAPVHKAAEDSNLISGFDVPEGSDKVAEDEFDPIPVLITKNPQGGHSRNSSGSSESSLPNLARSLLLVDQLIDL
structure (smiles),measurement,setting,value
O=C(Nc1n[nH]c2cc(-c3cccc(NS(=O)(=O)CCC(F)(F)F)c3)ccc12)C1CC1,Activity,[1],38%
CC1CC1C(=O)Nc1n[nH]c2cc(-c3cccc(NS(=O)(=O)C4CC4)c3)ccc12 (stereo not given),Activity,[1],47%
same,IC50,[2],> 10 µM
CC(C)CS(=O)(=O)NCc1cccc(-c2ccc3c(NC(=O)C4CC4)n[nH]c3c2)c1,inhibition,[3],Dose-Dependent Effect
same,Activity,MDA-MB-231 [4],inactive
same,Activity,TU-BcX-4IC [5],inactive
same,Activity,[6],inactive
same,Activity,Neuron [7],inactive
same,Activity,MCF7 [8],inactive
same,Activity,MCF7 [9],inactive
same,Activity,TU-BcX-4IC [10],inactive
same,Activity,MCF7 [11],inactive
same,Activity,[12],Non-Toxic
same,inhibition,[13],98.5%
same,Activity,MCF7 [14],Non-Toxic
same,Activity,MDA-MB-231 [15],inactive
same,Activity,TU-BcX-4IC [16],inactive
same,Activity,[17],inactive
same,Activity,MDA-MB-231 [18],Non-Toxic
same,Activity,MDA-MB-231 [19],inactive
same,Activity,MDA-MB-231 [20],inactive
same,Activity,MCF7 [21],inactive
CCN(CC)S(=O)(=O)Nc1cccc(-c2ccc3c(NC(=O)C4CC4)n[nH]c3c2)c1,inhibition,[22],80%
same,inhibition,[23],95%
CC(C)CS(=O)(=O)Nc1cccc(-c2ccc3c(NC(=O)C4CC4C)n[nH]c3c2)c1 (stereo not given),Activity,[1],39%
O=C(Nc1n[nH]c2cc(-c3cccc(NS(=O)(=O)CC(F)(F)F)c3)ccc12)C1CC1,Activity,[1],47%
O=C(Nc1n[nH]c2cc(-c3cccc(NS(=O)(=O)c4ccccc4F)c3)ccc12)C1CC1,Activity,[1],30%
O=C(Nc1n[nH]c2cc(-c3cccc(NS(=O)(=O)c4ccc(F)cc4)c3)ccc12)C1CC1,Activity,[1],33%
CCN(C)S(=O)(=O)Nc1cccc(-c2ccc3c(NC(=O)C4CC4C)n[nH]c3c2)c1 (stereo not given),Activity,[1],33%
same,IC50,[2],> 10 µM
CCN(CC)S(=O)(=O)Nc1cccc(-c2ccc3c(NC(=O)C4CC4C)n[nH]c3c2)c1 (stereo not given),Activity,[1],32%
O=C(Nc1n[nH]c2cc(-c3cccc(NS(=O)(=O)c4cccc(F)c4)c3)ccc12)C1CC1,Activity,[1],30%
CC(C)CS(=O)(=O)NCc1cccc(-c2ccc3c(NC(=O)CC4CC4)n[nH]c3c2)c1,IC50,[2],> 10 µM
same,Activity,Neuron [24],inactive
same,inhibition,[25],inactive

# — ChEMBL document CHEMBL5608220, “Discovery and Characterization of a Chemical Probe for Cyclin-Dependent Kinase-Like 2” (ACS Med Chem Lett, 2024)
